Data from ChEMBL document CHEMBL5661984, “Allosteric ligands for the pharmacologically dark receptors GPR68 and GPR65” (Nature, 2015).
The source made the active and inactive calls. The calls are words filed in the database; no cut-off is given here.

What was measured:
[1] = molecular target: T1, G-protein coupled receptor 68 (Homo sapiens, UniProt Q15743); experiment: Positive allosteric modulator activity at GPR68 expressed in human HEK293T cells assessed as proton-mediated calcium release at 10 uM incubated for 10 mins by Fluo-4 Direct calcium dye based FLIPR assay (reference value: 1.30 %); assay type: functional, cell-based
[2] = Positive allosteric modulator activity at GPR68 R189L mutant transfected in human HEK293T cells assessed as proton-mediated calcium release at 10 uM incubated for 10 mins by Fluo-4 Direct calcium dye based FLIPR assay (reference value: 1.42 +/- 0.01 %); conditions: HEK-293T, condition central nervous system disease
[3] = Positive allosteric modulator activity at GPR68 H269F mutant transfected in human HEK293T cells assessed as proton-mediated calcium release at 10 uM incubated for 10 mins by Fluo-4 Direct calcium dye based FLIPR assay (reference value: 1.57 +/- 0.01 %); conditions: HEK-293T, condition central nervous system disease
[4] = Positive allosteric modulator activity at GPR68 E160K mutant transfected in human HEK293T cells assessed as proton-mediated calcium release at 10 uM incubated for 10 mins by Fluo-4 Direct calcium dye based FLIPR assay (reference value: 6.79 +/- 0.02); assay type: cell-based; conditions: HEK-293T
[5] = Positive allosteric modulator activity at GPR68 E160A mutant expressed in human HEK293T cells assessed as cAMP production in presence of H+ proton by Split-luciferase based luminescence counter analysis (reference value: 6.6+/-0.3 %); conditions: HEK-293T, condition central nervous system disease
Method in brief: (§1)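 Proton concentration-response of GPR68 (wild type or E160A/K/Q, R189L/M, H269F mutants) in transiently transfected HEK293-T cells. Read-out: GloSensor cAMP, with luciferin loading 90 min at 37°C at pH 8.4. Run with and without increasing modulator concentrations; 20 min at room temperature before luminescence. Proton KA fixed to the proton EC50 without modulator. KB, τA, α, β fitted globally with an operational allosteric model. n=4.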

[6] = Positive allosteric modulator activity at GPR68 E160Q mutant expressed in human HEK293T cells assessed as cAMP production in presence of H+ proton by Split-luciferase based luminescence counter analysis (reference value: 17.0+/-1.5 %); conditions: HEK-293T, condition central nervous system disease; method in brief: as §1
[7] = Positive allosteric modulator activity at GPR68 R189L mutant expressed in human HEK293T cells assessed as cAMP production in presence of H+ proton by Split-luciferase based luminescence counter analysis (reference value: 1.4 %); conditions: HEK-293T, condition central nervous system disease; method in brief: as §1
[8] = Positive allosteric modulator activity at GPR68 H269F mutant expressed in human HEK293T cells assessed as cAMP production in presence of H+ proton by Split-luciferase based luminescence counter analysis (reference value: 17.7+/-0.8 %); conditions: HEK-293T, condition central nervous system disease; method in brief: as §1
[9] = Positive allosteric modulator activity at GPR68 E160A mutant expressed in human HEK293T cells assessed as cAMP production in presence of H+ proton by Split-luciferase based luminescence counter analysis (reference value: 7.34+/-0.05); assay type: cell-based; conditions: HEK-293T; method in brief: as §1
[10] = Positive allosteric modulator activity at GPR68 E160Q mutant expressed in human HEK293T cells assessed as cAMP production in presence of H+ proton by Split-luciferase based luminescence counter analysis (reference value: 6.83+/-0.09); assay type: cell-based; conditions: HEK-293T; method in brief: as §1
[11] = Positive allosteric modulator activity at GPR68 R189L mutant expressed in human HEK293T cells assessed as cAMP production in presence of H+ proton by Split-luciferase based luminescence counter analysis (reference value: 7.20+/-0.03); assay type: cell-based; conditions: HEK-293T; method in brief: as §1
[12] = Positive allosteric modulator activity at GPR68 R189M mutant expressed in human HEK293T cells assessed as cAMP production in presence of H+ proton by Split-luciferase based luminescence counter analysis (reference value: 6.71+/-0.03); assay type: cell-based; conditions: HEK-293T; method in brief: as §1
[13] = Positive allosteric modulator activity at GPR68 H269F mutant expressed in human HEK293T cells assessed as cAMP production in presence of H+ proton by Split-luciferase based luminescence counter analysis (reference value: 5.75+/-0.03); assay type: cell-based; conditions: HEK-293T; method in brief: as §1
Adenosine receptor A2a = Adenosine receptor A2a (Homo sapiens, UniProt P29274); experiment: Antagonist activity against A2A adenosine receptor (unknown origin) transfected in human HEK293T cells assessed as inhibition constant […] by luminescence counter analysis; assay type: functional, cell-based
[14] = molecular target: C-X-C chemokine receptor type 4 (Homo sapiens) (UniProt P61073); experiment: Antagonist activity against CXCR4 receptor (unknown origin) transfected in human HEK293T cells at 10 uM incubated for 15 mins in presence of AMD3100 by luminescence counter analysis; assay type: functional, cell-based
Method in brief: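 HEK293-T cells transiently transfected with CXCR4 and the GloSensor cAMP reporter, plated in DMEM with 1% dialyzed FBS. Test compound at 10 μM in 20 mM HEPES/HBSS, pH 7.4, 15 min at room temperature. Agonist mode: luciferin (4 mM final) plus 200 nM isoproterenol added, 20 min. Antagonist mode: compound 10 min, then reference agonist at EC80 for 10 min, then luciferin/isoproterenol. Luminescence read. CXCL12 (1 or 3 μM) is the agonist control and AMD3100 (10 μM) the antagonist control. n=2.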

[15] = molecular target: T1, G-protein coupled receptor 68; experiment: Positive allosteric modulator activity at HA-tagged GPR68 expressed in human HEK293T cells assessed as activation of PKA at pH 7.4 by immunoblotting analysis; assay type: cell-based; conditions: filed as positive allosteric modulator
Method in brief: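 HEK293 cells stably expressing N-terminal HA-tagged human GPR68 (vector-only line as control), selected with 250 μg/ml G418. Confluent cells were switched to Hams-F12 at pH 8.0 or 7.4 for 1 h, then given vehicle or 50 μM compound for 10 min. Lysate immunoblots were probed for HA, total VASP, p-p42/p44 and β-actin, read with infrared-fluorophore secondaries.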

T1 sequence (Q15743 whole entry): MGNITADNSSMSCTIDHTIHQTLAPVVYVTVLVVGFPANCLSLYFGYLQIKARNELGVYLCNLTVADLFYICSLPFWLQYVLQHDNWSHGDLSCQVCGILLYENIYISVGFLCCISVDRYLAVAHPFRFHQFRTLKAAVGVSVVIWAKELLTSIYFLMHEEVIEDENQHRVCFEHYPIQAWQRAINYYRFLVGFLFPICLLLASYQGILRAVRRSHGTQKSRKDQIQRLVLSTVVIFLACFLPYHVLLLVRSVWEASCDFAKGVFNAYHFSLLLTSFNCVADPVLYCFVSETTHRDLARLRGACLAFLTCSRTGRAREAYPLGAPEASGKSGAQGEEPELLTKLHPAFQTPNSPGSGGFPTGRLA
Adenosine receptor A2a, sequence (P29274 whole entry): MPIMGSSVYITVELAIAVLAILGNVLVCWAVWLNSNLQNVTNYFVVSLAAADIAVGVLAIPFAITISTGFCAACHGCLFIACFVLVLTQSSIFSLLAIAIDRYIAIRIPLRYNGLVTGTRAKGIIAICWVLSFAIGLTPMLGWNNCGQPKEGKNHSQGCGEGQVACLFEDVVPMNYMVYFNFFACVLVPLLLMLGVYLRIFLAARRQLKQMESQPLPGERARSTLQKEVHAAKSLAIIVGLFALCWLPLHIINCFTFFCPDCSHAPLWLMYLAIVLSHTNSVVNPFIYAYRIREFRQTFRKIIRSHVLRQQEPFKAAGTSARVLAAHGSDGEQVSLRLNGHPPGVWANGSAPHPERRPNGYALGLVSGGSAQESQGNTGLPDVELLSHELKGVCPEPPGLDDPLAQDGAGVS
C-X-C chemokine receptor type 4 (Homo sapiens), sequence (P61073 whole entry): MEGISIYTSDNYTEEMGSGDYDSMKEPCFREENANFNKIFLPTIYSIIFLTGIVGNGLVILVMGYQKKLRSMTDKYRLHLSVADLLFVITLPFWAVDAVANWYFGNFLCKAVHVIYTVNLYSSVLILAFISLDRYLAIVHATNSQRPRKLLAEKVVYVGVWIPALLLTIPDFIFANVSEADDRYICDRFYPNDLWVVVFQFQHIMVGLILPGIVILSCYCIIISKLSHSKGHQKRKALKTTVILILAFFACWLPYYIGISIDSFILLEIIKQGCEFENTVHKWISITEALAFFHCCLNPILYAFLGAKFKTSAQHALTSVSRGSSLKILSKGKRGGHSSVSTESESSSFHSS

- Emax [1]: 1.07%
- EC50 [4]: 0.151 µM
- Ki (Adenosine receptor A2a): 0.22 µM
- Activity [14]: inactive
- Activity [15]: Active
SMILES: Nc1nc(NCc2ccccc2)nc(-c2ccccc2CO)n1 [Ogerin]
- Emax at 10 µM [2]: 1.35%
- Emax at 10 µM [3]: 1.56%
- Emax [5]: 11.7%
- Emax [6]: 27.5%
- Emax [7]: 5.3%
- Emax [8]: 45.1%
- EC50 [9]: 0.0117 µM
- EC50 [10]: 0.0269 µM
- EC50 [11]: 0.0437 µM
- EC50 [12]: 0.191 µM
- EC50 [13]: 0.398 µM
